Laboratory results: article PMC10835327 (Heliyon, 2024)

Target: HSA (human serum albumin) (Homo sapiens, UniProt P02768)
Assay: intrinsic fluorescence quenching, double-logarithmic plot
Type: binding
Settings: Tris-HCl pH 7.40, 298 K, no added metal ion
Outline: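 HSA (1.00 × 10−4 mol L−1) titrated stepwise with test compound dissolved in DMSO. Emission spectra recorded at 300–600 nm with excitation at 292 nm and both slits at 15 nm. Spectra taken at 291, 298, 304 and 310 K. Intensities corrected for inner-filter effect. Ka and n derived from double-logarithmic fit of intensity versus quencher concentration.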

Chain of HSA (human serum albumin) (P02768 25-609): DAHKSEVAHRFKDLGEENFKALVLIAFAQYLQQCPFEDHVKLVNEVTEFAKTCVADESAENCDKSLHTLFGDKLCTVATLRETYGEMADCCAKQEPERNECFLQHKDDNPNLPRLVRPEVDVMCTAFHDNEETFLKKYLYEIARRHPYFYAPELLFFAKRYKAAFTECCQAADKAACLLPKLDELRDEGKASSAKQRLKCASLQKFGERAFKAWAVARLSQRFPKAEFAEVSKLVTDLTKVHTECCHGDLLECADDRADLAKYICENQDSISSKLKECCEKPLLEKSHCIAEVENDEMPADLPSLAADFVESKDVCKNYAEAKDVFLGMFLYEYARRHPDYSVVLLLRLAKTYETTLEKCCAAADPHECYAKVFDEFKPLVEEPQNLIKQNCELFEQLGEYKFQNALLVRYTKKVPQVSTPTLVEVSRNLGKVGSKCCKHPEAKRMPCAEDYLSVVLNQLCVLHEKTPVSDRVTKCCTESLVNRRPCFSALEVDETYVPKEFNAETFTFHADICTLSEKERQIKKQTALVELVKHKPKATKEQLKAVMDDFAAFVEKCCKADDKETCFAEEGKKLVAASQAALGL

Row | Structure (SMILES) | Ka/(L.mol^-1) (n = 1.0099) | Ka/(L.mol^-1) (n = 0.9857)
1 | COC(=O)/C=C/c1ccc(O)c(OC)c1 [FAM, ferulic acid methyl ester] | 8.7256 × 10^4 ±1.1863 L∙mol^−1 | –
2 | COc1cc(/C=C/C(=O)O)ccc1O [FA, ferulic acid] | – | 2.5668 × 10^4 ±2.0417 L∙mol^−1
